Test results: ChEMBL document CHEMBL1157795, “Structure-activity relationship of an ozonide carboxylic acid (OZ78) against Fasciola hepatica” (2010)
Active and inactive are the calls of the source. No cut-off for these calls is given here.

Columns and labels:
Fasciola hepatica [1] = test: Antiparasitic activity against Fasciola hepatica infected in rat assessed as reduction in worm burden at 100 mg/kg, po administered as single dose measured after 6 days post treatment; assay type: functional; design: scale not given: the % may be the effect or the level left
Outline: (§1)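 Female Wistar rats (~100 g) infected with ~20 F. hepatica metacercariae each; at 8 weeks post-infection given a single 100 mg/kg oral dose as suspension in 7% (v/v) Tween 80 / 3% (v/v) EtOH. Killed by CO2 on day 6 post-treatment; adult flukes recovered from bile ducts and livers. Mean total worm burden compared with untreated controls; cures scored; Kruskal-Wallis test, 5% level.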

Fasciola hepatica [2] = test: Antiparasitic activity against Fasciola hepatica infected in rat assessed as induction of cure at 100 mg/kg, po administered as single dose measured after 6 days post; assay type: functional, organism-based; design: dose 100 mg/kg; outline: as §1
Fasciola hepatica [3] = test: Antiparasitic activity against Fasciola hepatica infected in rat assessed as reduction in worm burden at 50 mg/kg, po administered as single dose measured after 6 days post treatment; assay type: functional; design: scale not given: the % may be the effect or the level left
Outline: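 Female Wistar rats (~100 g), each infected with ~20 F. hepatica metacercariae, dosed orally once at 8 weeks post-infection with 50 mg/kg suspended in 7% (v/v) Tween 80 plus 3% (v/v) EtOH. Day 6 after treatment: CO2 sacrifice, adult flukes counted from bile ducts and liver. Worm burden reduction versus untreated control rats (mean totals); Kruskal-Wallis significance.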

SMILES	Activity (Fasciola hepatica [1])	Activity (Fasciola hepatica [2])	Activity (Fasciola hepatica [3])
O=C(O)C[C@H]1CC[C@]2(CC1)OO[C@]1(O2)C2CCCC1CCC2	51%	inactive	–
NC(=O)C[C@H]1CC[C@]2(CC1)OO[C@]1(O2)C2CC3CC(C2)CC1C3	7%	inactive	–
O=C([O-])CN1CC[C@]2(CC1)OO[C@]1(O2)C2CC3CC(C2)CC1C3.[Na+]	0%	inactive	–
O=C(C[C@H]1CC[C@]2(CC1)OO[C@]1(O2)C2CC3CC(C2)CC1C3)NCCS(=O)(=O)[O-].[Na+]	0%	inactive	–
O=C(O)C[C@H]1CC[C@]2(CC1)OO[C@]1(O2)C2CC3CC1C[C@@](F)(C3)C2	80%	–	–
O=C(O)C[C@H]1CC[C@@]2(CC1)C[C@@]1(OO2)C2CC3CC(C2)CC1C3	7%	inactive	–
O=C(O)C[C@@H]1CCC[C@]2(C1)OOC1(O2)C2CC3CC(C2)CC1C3 (relative stereo)	90%	–	–
O=C(O)CNC(=O)C[C@H]1CC[C@]2(CC1)OO[C@]1(O2)C2CC3CC(C2)CC1C3	86%	–	–
O=C(O)C[C@H]1CC[C@]2(CC1)OO[C@]1(O2)C2CC3CC1CC(C2)C3F (some centres not stated)	76%	–	–
NNC(=O)C[C@H]1CC[C@]2(CC1)OO[C@]1(O2)C2CC3CC(C2)CC1C3	12%	inactive	–
O=C(O)C[C@H]1CC[C@@]2(CC1)OO[C@@]1(O2)C2CC3CC(C2)CC1C3	95%	–	–
O=C(O)[C@H]1CC[C@]2(CC1)OO[C@]1(O2)C2CC3CC(C2)CC1C3	52%	–	–
O=C(C[C@H]1CC[C@]2(CC1)OO[C@]1(O2)C2CC3CC(C2)CC1C3)NO	34%	inactive	–
O=C(O)C[C@H]1CC[C@]2(CC1)OO[C@]1(O2)C2CC3CC1CC(C2)C3(F)F	80%	inactive	–
CCOC(=O)C[C@H]1CC[C@]2(CC1)OO[C@]1(O2)C2CC3CC(C2)CC1C3	–	–	36%
O=C(O)C[C@H]1CC[C@]2(CC1)OO[C@@]1(CCCCC1)O2	0%	inactive	–
N=C(N)NC(=O)C[C@H]1CC[C@]2(CC1)OO[C@]1(O2)C2CC3CC(C2)CC1C3	0%	inactive	–
O=C(O)C(=O)NC[C@H]1CC[C@]2(CC1)OO[C@]1(O2)C2CC3CC(C2)CC1C3	14%	inactive	–
O=C(O)C[C@H]1CCCC[C@@]12OOC1(O2)C2CC3CC(C2)CC1C3 (some centres not stated)	46%	inactive	–
O=C(O)C[C@H]1CC[C@]2(CC1)OC[C@]1(O2)C2CC3CC(C2)CC1C3	0%	inactive	–
O=C(C[C@H]1CC[C@]2(CC1)OO[C@]1(O2)C2CC3CC(C2)CC1C3)N1CCNCC1	0%	inactive	–
O=C(O)C[C@H]1CC[C@]2(CC1)OO[C@]1(O2)C2CC3CC(C2)CC1C3	100%	Active	–
C[C@H]1[C@H](OC(=O)CCC(=O)O)O[C@@H]2O[C@@]3(C)CC[C@H]4[C@H](C)CC[C@@H]1[C@@]24OO3 [ARTESUNATE]	30%	–	–
CCOP(=O)([O-])C[C@H]1CC[C@]2(CC1)OO[C@]1(O2)C2CC3CC(C2)CC1C3.[K+]	16%	inactive	–
COC(=O)C[C@H]1CC[C@]2(CC1)OO[C@]1(O2)C2CC3CC(C2)CC1C3	99%	–	–
O=C(O)CC[C@H]1CC[C@]2(CC1)OO[C@]1(O2)C2CC3CC(C2)CC1C3	14%	inactive	–
CS(=O)(=O)NC(=O)C[C@H]1CC[C@]2(CC1)OO[C@]1(O2)C2CC3CC(C2)CC1C3	100%	Active	–
O=C(O)C(C(=O)O)[C@H]1CC[C@]2(CC1)OO[C@]1(O2)C2CC3CC(C2)CC1C3	0%	inactive	–
